Results from ChEMBL document CHEMBL3085685, “In vitro and in vivo antileishmanial and trypanocidal studies of new N-benzene- and N-naphthalenesulfonamide derivatives” (J Med Chem, 2013).
Activity calls are given as the source filed them. The rule behind the calls is not given here.

Legend:
Leishmania braziliensis = assay: Leishmanicidal activity against extracellular promastigote stage of Leishmania braziliensis 2903 assessed as reduction of parasite load after 48 hrs by resazurin dye-based fluorometric analysis; assay type: functional, organism-based; conditions: Leishmania braziliensis, 2903, 48 h; read-out: IC50
Summary of the method: (§1)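 Log-phase promastigotes cultured in Schneider's medium with 20% heat-inactivated FBS at 26 °C, 2.5 × 10^5 per well. DMSO-dissolved compounds added as 2-fold serial dilutions, final DMSO ≤0.2% (v/v), 48 h at 26 °C. Growth read by 2.5 mM resazurin stock, fluorescence 535/590 nm. Triplicate; IC50 by probit analysis.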

Leishmania infantum [1] = assay: Leishmanicidal activity against extracellular promastigote stage of Leishmania infantum MCAN/ES/96/BCN150 assessed as reduction of parasite load after 48 hrs by resazurin dye-based fluorometric analysis; assay type: functional, organism-based; summary of the method: as §1
Leishmania guyanensis = assay: Leishmanicidal activity against extracellular promastigote stage of Leishmania guyanensis 141/93 assessed as reduction of parasite load after 48 hrs by resazurin dye-based fluorometric analysis; assay type: functional, organism-based; conditions: Leishmania guyanensis, 141/93, 48 h; read-out: IC50; summary of the method: as §1
[2] = Cytotoxicity against mouse J774 cells assessed as reduction of cell viability after 24 hrs by resazurin dye-based fluorometric analysis
Summary of the method: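 J774 macrophages in RPMI 1640 with 10% heat-inactivated FBS, seeded at 5 × 10^4 cells/well and attached 24 h at 37 °C, 5% CO2. Medium swapped for drug dilutions for 24 h. Then 2.5 mM resazurin stock added for 3 h, fluorescence read at 535 nm excitation / 590 nm emission. Triplicate; CC50 from probit analysis.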

Leishmania amazonensis [3] = assay: Leishmanicidal activity against extracellular promastigote stage of Leishmania amazonensis MHOM/Br/79/Maria assessed as reduction of parasite load after 48 hrs by resazurin dye-based fluorometric analysis; assay type: functional, organism-based; summary of the method: as §1
Trypanosoma cruzi [4] = assay: Trypanocidal activity against bloodstream trypomastigote stage of Trypanosoma cruzi Y infected in BALB/c mouse assessed as reduction of parasitemia at 10 mg/kg/day, ip qd administered for 3 days measured on day 8 post-infection by microscopic analysis relative to control; assay type: functional; set-up: scale not given: the % may be the effect or the level left; conditions: route intraperitoneal
Summary of the method: (§2)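 Female BALB/c mice (20–24 g) infected ip with 10^4 Y-strain bloodstream trypomastigotes; only parasitemic animals used. Compounds dissolved in DMSO, freshly diluted in propylene glycol, given ip at 10 mg/kg/day for 5 days from 5 dpi, with an untreated group. Parasitemia counted by Pizzi–Brener in 5 μL tail blood at 5, 8, 10 dpi; mortality checked daily to 30 dpi.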

Trypanosoma cruzi [5] = assay: Trypanocidal activity against intracellular amastigote stage of Trypanosoma cruzi CL-B5 infected in mouse NCTC-929 cells assessed as reduction of parasite load after 7 days by CPRG-based colorimetric analysis
Leishmania infantum [6] = assay: Leishmanicidal activity against intracellular amastigote stage of Leishmania infantum MCAN/ES/96/BCN150 infected in mouse J774 cells assessed as reduction of parasite load after 48 hrs by resazurin dye-based fluorometric analysis; assay type: functional, organism-based
Summary of the method: (§3)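 J774 macrophages (5 × 10^4/well) infected with stationary promastigotes at 1:10, 24 h at 33 °C then 24 h at 37 °C, 5% CO2, and washed free of promastigotes. Then 2-fold serial dilutions in triplicate for 48 h at 37 °C. Cells lysed with RPMI with 0.048% HEPES and 0.006% SDS, transformed in Schneider's 3 days at 26 °C, resazurin 3 h, fluorescence 535/590 nm.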

Trypanosoma cruzi [7] = assay: Trypanocidal activity against extracellular epimastigote stage of Trypanosoma cruzi CL-B5 assessed as reduction of parasite load after 72 hrs by CPRG-based colorimetric analysis
Leishmania amazonensis [8] = assay: Leishmanicidal activity against intracellular amastigote stage of Leishmania amazonensis MHOM/Br/79/Maria infected in mouse J774 cells assessed as reduction of parasite load after 48 hrs by resazurin dye-based fluorometric analysis; assay type: functional, organism-based; summary of the method: as §3
[9] = Cytotoxicity against mouse NCTC-929 cells assessed as reduction of cell viability after 24 hrs by resazurin dye-based […]
Summary of the method: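 NCTC clone 929 fibroblasts in DMEM with 10% FBS and 2 mM L-glutamine, plated at 3 × 10^4 cells/well and grown overnight at 37 °C, 5% CO2. Compounds in fresh medium for 24 h, then 2 mM resazurin solution added for 3 h. Absorbance read at 570 and 595 nm; CC50 taken as 50% viability loss versus untreated cells, by probit analysis.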

[10] = Selectivity index, ratio of CC50 for mouse NCTC-929 cells to IC50 for extracellular epimastigote stage of Trypanosoma cruzi CL-B5; assay type: functional
Trypanosoma cruzi [11] = assay: Trypanocidal activity against bloodstream trypomastigote stage of Trypanosoma cruzi Y infected in BALB/c mouse assessed as reduction of parasitemia at 10 mg/kg/day, ip qd administered for 5 days measured on day 10 post-infection by microscopic analysis relative to control; assay type: functional; set-up: scale not given: the % may be the effect or the level left; conditions: route intraperitoneal; summary of the method: as §2
Trypanosoma cruzi [12] = assay: Trypanocidal activity against bloodstream trypomastigote stage of Trypanosoma cruzi Y infected in BALB/c mouse assessed as reduction of survival rate at 10 mg/kg/day, ip qd administered for 5 days measured daily until day 30 post-infection; assay type: functional, organism-based; summary of the method: as §2
[13] = Selectivity index, ratio of CC50 for mouse J774 cells to IC50 for extracellular promastigote stage of Leishmania infantum MCAN/ES/96/BCN150; assay type: functional
Leishmania infantum [14] = assay: Leishmanicidal activity against promastigote stage of Leishmania infantum MCAN/ES/96/BCN150 infected in BALB/c mouse assessed as reduction of parasite burden in liver at 5 mg/kg, ip qd administered for 5 days measured after 7 days by limiting dilution assay relative to untreated control; assay type: functional
Summary of the method: (§4)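 BALB/c mice infected intracardially under pentobarbital anaesthesia with 10^7 stationary L. infantum BCN150 promastigotes. From day 21 post-infection, dosed ip once daily for 5 days in 0.1 mL propylene glycol, with an untreated control group. Killed 7 days later; spleen and liver burdens by limiting dilution and expressed as % reduction versus controls.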

Leishmania infantum [15] = assay: Leishmanicidal activity against promastigote stage of Leishmania infantum MCAN/ES/96/BCN150 infected in BALB/c mouse assessed as reduction of parasite burden in spleen at 5 mg/kg, ip qd administered for 5 days measured after 7 days by limiting dilution assay relative to untreated control; assay type: functional; set-up: scale not given: the % may be the effect or the level left; conditions: route intraperitoneal; summary of the method: as §4
[16] = Selectivity index, ratio of CC50 for mouse J774 cells to IC50 for extracellular promastigote stage of Leishmania amazonensis MHOM/Br/79/Maria; assay type: functional
[17] = Leishmania infantum, MCAN/ES/96/BCN150, 48 h, read-out: IC50
[18] = Leishmania amazonensis, MHOM/Br/79/Maria, 48 h, read-out: IC50
[19] = Trypanosoma cruzi, CL-B5, NCTC-929, 168 h, read-out: IC50
[20] = Trypanosoma cruzi, CL-B5, 72 h, read-out: IC50

Row | SMILES | IC50 (Leishmania braziliensis) | IC50 (Leishmania infantum [1]; [17]) | IC50 (Leishmania guyanensis) | CC50 at 24 h [2] | IC50 (Leishmania amazonensis [3]; [18]) | IC50 (Trypanosoma cruzi [7]) | other results
1 | O=S(=O)(Nc1cccc2cnccc12)c1ccc(Cl)cc1 | 29.8 µM | 21 µM | 22.6 µM | 60.8 µM | 8.4 µM | – | –
2 | O=S(=O)(Nc1ccc2cn[nH]c2c1)c1ccc(F)cc1 | 88.8 µM | 94.8 µM | 96.3 µM | ≥ 300 µM | 108 µM | – | Activity (Trypanosoma cruzi [4]): -50%; IC50 (Trypanosoma cruzi [5]; [19]): 28.5 µM; IC50 (Leishmania infantum [6]; j774): Not Active; IC50 (Trypanosoma cruzi [7]; [20]): 1.3 µM; IC50 (Leishmania amazonensis [8]; j774): Not Active; CC50 at 24 h [9]: 223 µM; Ratio CC50/IC50 [10]: >196.9; Activity (Trypanosoma cruzi [11]): 44%; Activity (Trypanosoma cruzi [12]): inactive
3 | O=S(=O)(Nc1nccc2ccccc12)c1ccccc1 | 162 µM | – | 93.5 µM | ≥ 300 µM | 93.5 µM | – | IC50 (Leishmania infantum [1]): Not Active
4 | O=[N+]([O-])c1ccc(S(=O)(=O)Nc2cnccn2)cc1 | 61.5 µM | – | 84.2 µM | ≥ 300 µM | – | – | Activity (Trypanosoma cruzi [4]): 14%; IC50 (Trypanosoma cruzi [5]; [19]): 224 µM; IC50 (Leishmania infantum [6]; j774): Not Active; IC50 (Trypanosoma cruzi [7]; [20]): 76.1 µM; IC50 (Leishmania amazonensis [8]; j774): Not Active; CC50 at 24 h [9]: 317 µM; IC50 (Leishmania amazonensis [3]): Not Active; Ratio CC50/IC50 [10]: >4.7; Activity (Trypanosoma cruzi [11]): 57%; Activity (Trypanosoma cruzi [12]): inactive
5 | O=[N+]([O-])c1ccc(S(=O)(=O)Nc2ccc3cn[nH]c3c2)cc1 | 21.7 µM | 43.3 µM | 48.1 µM | ≥ 300 µM | 60.3 µM | Not Active | –
6 | O=S(=O)(Nc1ccc2nccnc2c1)c1ccc(F)cc1 | 13.4 µM | 33.4 µM | 29.8 µM | 43.9 µM | 14.2 µM | – | –
7 | Cc1cc2cc(NS(=O)(=O)c3ccc([N+](=O)[O-])cc3)ccc2[nH]1 | 16.8 µM | 35.2 µM | 19.6 µM | 132 µM | 15.8 µM | – | –
8 | O=S(=O)(Nc1ccc2ncsc2c1)c1ccccc1 | 30.6 µM | 18.4 µM | 23.7 µM | ≥ 300 µM | 82.6 µM | Not Active | Ratio CC50/IC50 [13]: > 13.9; Activity (Leishmania infantum [14]): inactive; Activity (Leishmania infantum [15]): 53.51%; Ratio CC50/IC50 [16]: >3.1; IC50 (Trypanosoma cruzi [5]; nctc-929): Not Active; IC50 (Leishmania infantum [6]; Leishmania infantum, MCAN/ES/96/BCN150, J774, 48 h, read-out: IC50): 39.2 µM; IC50 (Leishmania amazonensis [8]; Leishmania amazonensis, MHOM/Br/79/Maria, J774, 48 h, read-out: IC50): 77.5 µM
9 | CC1CCCN(S(=O)(=O)c2ccccc2)C1 (stereo not drawn) | 115 µM | 112 µM | 54.3 µM | ≥ 300 µM | 40.9 µM | Not Active | –
10 | O=S(=O)(Nc1ccc2[nH]ncc2c1)c1ccc(F)cc1 | 86.6 µM | 65.4 µM | 102 µM | ≥ 300 µM | 116 µM | Not Active | –
11 | O=S(=O)(Nc1nccc2ccccc12)c1ccc(Cl)cc1 | 37 µM | 51.4 µM | 4.3 µM | ≥ 300 µM | 82.8 µM | Not Active | –
12 | O=S(=O)(Nc1ccc2c[nH]nc2c1)c1ccc(Cl)cc1 | 35.6 µM | 43.5 µM | 46.1 µM | ≥ 300 µM | 59.1 µM | – | Activity (Trypanosoma cruzi [4]): -10%; IC50 (Trypanosoma cruzi [5]; [19]): 12.3 µM; IC50 (Leishmania infantum [6]; j774): Not Active; IC50 (Trypanosoma cruzi [7]; [20]): 25.9 µM; IC50 (Leishmania amazonensis [8]; j774): Not Active; CC50 at 24 h [9]: 211 µM; Ratio CC50/IC50 [10]: >9.9; Activity (Trypanosoma cruzi [11]): 14%; Activity (Trypanosoma cruzi [12]): inactive
13 | Cc1cc2cc(NS(=O)(=O)c3cccc4ccccc34)ccc2[nH]1 | 11.6 µM | 11.9 µM | 13.6 µM | 24.6 µM | 7.4 µM | – | –
